Laboratory results as given in ChEMBL document CHEMBL1148217, “Potential antipsoriatic avarol derivatives as antioxidants and inhibitors of PGE(2) generation and proliferation in the HaCaT cell line” (J Nat Prod, 2004).
pIC50: −log10 of the molar value.

Columns and labels:
[1] = tested on: HaCaT; experiment: Inhibition of PGE2 production in human HaCaT cells at 5 uM after 24 hrs by RIA; type: functional
[2] = Antiproliferative activity against human HaCaT cells assessed as [3H]thymidine incorporation at 5 uM after 24 hrs; type: cell-based
[3] = tested on: Neutrophil; experiment: Inhibition of TPA-induced ROS production in human neutrophils at 5 uM by chemiluminescence; type: functional
[4] = tested on: HaCaT; experiment: Antiproliferative activity against human HaCaT cells assessed as [3H]thymidine incorporation after 24 hrs; type: cell-based
Procedure, shortened: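 HaCaT keratinocytes were grown in DMEM with 10% FCS, penicillin and streptomycin at 37 °C and 5% CO₂. Cells were seeded at 4 × 10⁴/well for 24 h, then the medium was replaced and compounds or vehicle (1% EtOH) added for 24 h. Cells were pulsed 6 h with methyl-³H-thymidine (1 µCi/mL), and incorporation was counted by scintillation. %I at 5 µM; IC₅₀ from ≥4 concentrations (n = 6); mean ± SEM.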

[5] = tested on: HaCaT; experiment: Cytotoxicity against human HaCaT cells assessed as plasma membrane integrity damage at 5 uM; type: cell-based
Procedure, shortened: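 Membrane damage in treated HaCaT keratinocytes was measured as LDH leakage into the culture medium, read as A550nm (mU), with compounds at 5 µM. Results are mean ± SEM; ANOVA followed by Dunnett's t-test.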

[6] = tested on: Radical scavenging activity; experiment: Antioxidant activity assessed as DPPH free radical scavenging activity after 30 mins by assay in solution
[7] = tested on: Neutrophil; experiment: Inhibition of TPA-induced ROS production in human neutrophils by chemiluminescence; type: functional, cell-based
[8] = tested on: HaCaT; experiment: Inhibition of PGE2 production in human HaCaT cells after 24 hrs by RIA; type: functional, cell-based

Compound | inhibition at 5 µM [1] [%] | inhibition at 24 h, 5 µM [2] [%] | inhibition at 5 µM [3] [%] | pIC50 [4] | Activity [5] [%] | pIC50 [6] | pIC50 [7] | pIC50 [8]
CC1=CCC[C@H]2[C@](C)(CC3=CC(=O)C=C(NCCc4c[nH]c5ccccc45)C3=O)[C@@H](C)CC[C@]12C | 47.1 | 33.3 | 25.2 |  |  |  |  | 
CC1=CCC[C@H]2[C@](C)(CC3=CC(=O)C(NCCc4c[nH]c5ccccc45)=CC3=O)[C@@H](C)CC[C@]12C | 50.4 | 36.7 | 26.7 |  |  |  |  | 
CNC1=CC(=O)C(C[C@]2(C)[C@@H](C)CC[C@]3(C)C(C)=CCC[C@@H]23)=CC1=O | 54.8 | 33.5 | 37.8 |  |  |  |  | 
O=C1c2c(O)cccc2Cc2cccc(O)c21 [ANTHRALIN] |  | 73.8 | 31.2 | 5.54 | 59 |  |  | 
CC1=CCC[C@H]2[C@](C)(Cc3cc(O)ccc3O)[C@@H](C)CC[C@]12C [AVAROL] | 4.9 | 18.9 | 71.7 |  |  | 4.74 | 5.44 | 
COc1cc2ccc(=O)oc2c(O)c1O [FRAXETIN] |  |  | 76.4 |  |  |  | 6.00 | 
CS(=O)(=O)Nc1ccc([N+](=O)[O-])cc1OC1CCCCC1 [NS-398] | 93.8 |  |  |  |  |  |  | 8.00
